ChEMBL document CHEMBL4196187, “Peloruside E (22-Norpeloruside A), a Pelorusane Macrolide from the New Zealand Marine Sponge Mycale hentscheli, Retains Microtubule-Stabilizing Properties” (J Nat Prod, 2018)
Calls of active or inactive are those of the source. The rule behind the calls is not given here.

Tests used:
[1] = system: HL-60; experiment: Cell cycle arrest in human HL60 cells assessed as accumulation at S phase at 1500 nM after 18 hrs by propidium iodide staining based flow cytometry (reference value: 20%); format: functional
[2] = system: HL-60; experiment: Cell cycle arrest in human HL60 cells assessed as accumulation at S phase at 300 nM after 18 hrs by propidium iodide staining based flow cytometry (reference value: 20%); format: functional
[3] = system: HL-60; experiment: Growth inhibition of human HL60 cells after 48 hrs by MTT assay; format: functional, cell-based; conditions: HL-60, 48 h
How it was run: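 Human promyelocytic leukemia HL-60 cells; MTT cell proliferation read-out after 48 h incubation. IC50 derived from n = 3 replicates, reported as SEM.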

[4] = system: HL-60; experiment: Cell cycle arrest in human HL60 cells assessed as accumulation at G1 phase at 300 nM after 18 hrs by propidium iodide staining based flow cytometry (reference value: 62%); format: functional
[5] = system: HL-60; experiment: Cell cycle arrest in human HL60 cells assessed as accumulation at G1 phase at 1500 nM after 18 hrs by propidium iodide staining based flow cytometry (reference value: 62%); format: functional
[6] = system: HL-60; experiment: Cell cycle arrest in human HL60 cells assessed as accumulation at G2/M phase at 300 nM after 18 hrs by propidium iodide staining based flow cytometry (reference value: 19%); format: functional
[7] = system: HL-60; experiment: Cell cycle arrest in human HL60 cells assessed as accumulation at G2/M phase at 1500 nM after 18 hrs by propidium iodide staining based flow cytometry (reference value: 19%); format: functional
[8] = system: HL-60; experiment: Cell cycle arrest in human HL60 cells assessed as accumulation at S phase at 500 nM after 18 hrs by propidium iodide staining based flow cytometry (reference value: 20%); format: functional
[9] = system: HL-60; experiment: Cell cycle arrest in human HL60 cells assessed as accumulation at S phase at 100 nM after 18 hrs by propidium iodide staining based flow cytometry (reference value: 20%); format: functional
[10] = system: HL-60; experiment: Cell cycle arrest in human HL60 cells assessed as accumulation at G1 phase at 100 nM after 18 hrs by propidium iodide staining based flow cytometry (reference value: 62%); format: functional
[11] = system: HL-60; experiment: Cell cycle arrest in human HL60 cells assessed as accumulation at G1 phase at 500 nM after 18 hrs by propidium iodide staining based flow cytometry (reference value: 62%); format: functional
[12] = system: HL-60; experiment: Cell cycle arrest in human HL60 cells assessed as accumulation at G2/M phase at 100 nM after 18 hrs by propidium iodide staining based flow cytometry (reference value: 19%); format: functional
[13] = system: HL-60; experiment: Cell cycle arrest in human HL60 cells assessed as accumulation at G2/M phase at 500 nM after 18 hrs by propidium iodide staining based flow cytometry (reference value: 19%); format: functional
[14] = species on record: Sus scrofa; experiment: Induction of porcine brain tubulin polymerization at 2.8 uM measured at 1 min interval over 100 mins by fluorescence assay
[15] = system: HL-60; experiment: Cell cycle arrest in human HL60 cells assessed as accumulation at S phase at 1000 nM after 18 hrs by propidium iodide staining based flow cytometry (reference value: 20%); format: functional
[16] = system: HL-60; experiment: Cell cycle arrest in human HL60 cells assessed as accumulation at G1 phase at 1000 nM after 18 hrs by propidium iodide staining based flow cytometry (reference value: 62%); format: functional
[17] = system: HL-60; experiment: Cell cycle arrest in human HL60 cells assessed as accumulation at G2/M phase at 1000 nM after 18 hrs by propidium iodide staining based flow cytometry (reference value: 19%); format: functional

| Compound | Activity [1] | Activity [2] | IC50 [3] | Activity [4] | Activity [5] | Activity [6] | Activity [7] | Activity [8] | Activity [9] | Activity [10] | Activity [11] | Activity [12] | Activity [13] | induction [14] | Activity [15] | Activity [16] | Activity [17] |
| --- | --- | --- | --- | --- | --- | --- | --- | --- | --- | --- | --- | --- | --- | --- | --- | --- | --- |
| CC[C@H](/C=C(/C)[C@@H]1C[C@@H](OC)C[C@H](O)[C@@H](C)[C@@]2(O)O[C@@H](C[C@@H](OC)[C@H](O)C(=O)O1)C[C@@H](OC)[C@H]2O)CO | 23% | 22% | 90 nM | 38% | 29% | 39% | 49% |  |  |  |  |  |  |  |  |  |  |
| CC[C@H](/C=C(/C)[C@@H]1C[C@@H](OC)C[C@H](O)C(C)(C)[C@@]2(O)O[C@@H](C[C@@H](OC)[C@H](O)C(=O)O1)C[C@@H](OC)[C@H]2O)CO |  |  | 19 nM |  |  |  |  | 23% | 23% | 27% | 30% | 50% | 47% | Active |  |  |  |
| CC(=O)O[C@H]1C(=O)[C@@]2(C)[C@H]([C@H](OC(=O)c3ccccc3)[C@]3(O)C[C@H](OC(=O)[C@H](O)[C@@H](NC(=O)c4ccccc4)c4ccccc4)C(C)=C1C3(C)C)[C@]1(OC(C)=O)CO[C@@H]1C[C@@H]2O [PACLITAXEL] |  |  |  |  |  |  |  |  |  |  |  |  |  | Active | 19% | 28% | 53% |
